System: MS2 coat protein
Assay: apparent Kd, MS2 coat protein; higher = weaker binding; RNA-MaP array; FMN 200 µM where present
Summary of the method: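 Green signal was scaled to red-channel RNA signal and control-cluster median Fmax, and the apparent Kd was taken as the median of filtered per-cluster binding-curve fits. The binding series used SNAP-549-labelled MS2 coat protein from 0.7 or 1.5 nM, doubling to 3 µM, on designs transcribed by stalled E. coli RNA polymerase on Illumina sequencing-chip clusters. Each series ran without and then with constant ligand in 100 mM Tris-HCl pH 7.5, 80 mM KCl, 4 mM MgCl2, BSA, DTT, yeast tRNA and Tween-20.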

[1] = ligand present: flavin mononucleotide, designed as: ON switch for flavin mononucleotide
[2] = designed as: OFF switch for flavin mononucleotide, no ligand
[3] = ligand present: flavin mononucleotide, designed as: OFF switch for flavin mononucleotide
[4] = designed as: ON switch for flavin mononucleotide, no ligand

Row | Sequence | apparent Kd [1] [nM] | apparent Kd [2] [nM] | apparent Kd [3] [nM] | apparent Kd [4] [nM]
1 | UGAAUCAAUACAGGAUAUGGUGACGCACAUGAGGAUCACCCAUGUCCGCAGCGUGCUCAGCACGCCCAGAAGGGUAUUGAUCCG | 84.8 | – | – | –
2 | AAUUCACAUGAGGAUCACCCAUGUCAGGAUAUGGUUUCGCGGGUUUCGGUGCGUGAGGCCAGAAGGGACAGCUA | – | 53.3 | 72.4 | –
3 | GACUUGUUAGGAUAUCUUACAUUUGCAUCAUAGUAACCAUUGGAGAAGGGACAUGAGGAUCACCCAUGUUUGGA | – | 31.6 | 30.1 | –
4 | GGCUAACAUGAGGAUCACCCAUGUCGCCAAAAUCGAGGAUAUGGGUGCCAGCUCGGGCAGCCAGAAGGCGACAAAA | 33.1 | – | – | 225
5 | CCCGACCAGAAGUCGGUACGGAGGAGAAGGCGCCUCCUGGGUCCACAUGAGGAUCACCCAUGUGGCGAGGAUAUCCUCAGUUUU | – | 13.7 | 119 | –
6 | GUGCUGGAGCUUUGCUUUAGUCGUACAUGAGGAUCACCCAUGUAGGAUAUGGUAGGCUUUGCUUACUAGAAGGAUAGAGUGGUC | – | 40.3 | 26.8 | –
7 | AACAUGGUCCAGAAGGGCUAUUUAUUUAAUUAUUAUUUAGAACAGCAUAGCAGGAUAUGGUUAACAUGAGGAUCACCCAUGUAC | 11.5 | – | – | 16
8 | UGUUGUAUUACAGGAUAUCUAUUGUUGUUAUUUAGAGAAGGGUAUUCACAUGAGGAUCACCCAUGUAUAUACGAGGAAGUUGUG | 56.6 | – | – | 56
9 | AAUAGUGACCAGAAGGCGUCGCGUCGAUAGCGACGAGGAUAUGGUGAGUGAGGAGCAAACUCCACAUGAGGAUCACCCAUGUCC | 89.9 | – | – | 594
10 | GGGAAGUUAGGAUAUGCUGCUCGUCACUUGCGUGAUGAGUAGCAGAAGGGACAUGAGGAUCACCCAUGUAAAAA | – | 51.1 | 26.8 | –
11 | UAUGGUUAAGUCAGGAUAUGCUCGUAGAAGUCUAUGCAGAAGGGACAUGAGGAUCACCCAUGUAUGGUCGUGUU | – | 94.3 | 177 | –
12 | AAAAUUGGCAGAUAAAAGGUCACACAGGAUAUACUCCCAACAUGAGGAUCACCCAUGUACUGGCGGUAGAAGGGUGGGAUCCUC | 13.5 | – | – | 50.7
13 | UCCAAAUCGUAGAAGGGUGACAUGAGGAUCACCCAUGUGCAGCAACCGUGAACGGCCAUGCUGCCACAGGAUAUACGAUGGAGU | 29.8 | – | – | 14.1
14 | AGUGUGUGGCAGGAUAUUCUAAUCGUGAGUCGGGAAGAAGGGUCUACAUGAGGAUCACCCAUGUAAGCGGUUGA | – | 132 | 144 | –
15 | GUUGGCUGAGGAUAUGCUUGCGUGCGUUUGUGUCGCGGGUGACAUGAGGAUCACCCAUGUAGAAGGUGGUCGGC | – | 1530 | 980 | –
16 | UGCAUGUGAGGAUAUGUGUACUGUUUUUUGUUUAGAUGUACACAGAAGGCACAUGAGGAUCACCCAUGUAGUAC | – | 95.8 | 22.4 | –
17 | AUCCGGCGUGUAGGAUAUGGAACCGAUUAGGAUCCAGAAGGACAUGAGGAUCACCCAUGUACAUGUAAACAGUCAUCACCGGAA | – | 10.9 | 65.3 | –
18 | GCGUCAGAAUUAAUUGUGACAUACAGAAGGCAAAAUUAAGGAUAAGACAUGAGGAUCACCCAUGUUGAGGAUAUGUAGUGACGC | – | 8.7 | 7.57 | –
19 | UUGGACGUCGUAGGAUAUGUAGGAUAUUCCUACAUGAGGAUCACCCAUGUUGACAUGGAAGAAGGAGAGAAGGACGAUGUCCAU | 354 | – | – | 308
20 | AUAUGAUAGAUAGGAUAUACUGUGGUUGAAUGUGUAGAAGGAUCGAUAGGGAAAUGUACAUGAGGAUCACCCAUGUUGUGGAUU | 39.9 | – | – | 48.4
21 | AUAUAUAUACAGAAGGUGCCAGCGAGAGCUGCACAUGAGGAUCACCCAUGUUGUCGGUGACGACGCAAGGAUAUGUAUAUAUAU | 7.62 | – | – | 27
22 | CCUCCACAGGAGGAUAUCAUCAAACUAUUGUGAUGAGAAGGCCUGACAUGAGGAUCACCCAUGUUAUCGUGAUG | – | 56 | 185 | –
23 | AGUGUCAUCGAGAAGGCCUCAUGGACAUGAGGAUCACCCAUGUAAAAUGGGAGGAUAUCGAUGAUACAGCUACGUUUCGUAGCA | 69.7 | – | – | 226
24 | AGUUUUGUACAUGAGGAUCACCCAUGUUAAUAUGUGGUAGUCAGAAGGCAUUGUUAGAGUUUUAAUGAGGAUAUGAAUAUUCUG | 25 | – | – | 38.3
25 | AUUAUAUAGACAGGAUAUAGAAUAUUAUUUUAACAUGAGGAUCACCCAUGUAACCUUAUGUGUAGCUAGAAGGGUCAUUUAUUA | – | 89.9 | 162 | –
26 | UUAAAUCAUGUAGGAUAUGCAUGGCGAAGCUACGCAGAAGGACAUGAGGAUCACCCAUGUUAUAGCUACCCAGAUCGGUGGCAA | – | 90.2 | 237 | –
27 | AGGGAGGAAGCUGAGGAUAUCGUAAGGAGGACAUGAGGAUCACCCAUGUGUGUGGAAUUGGAGGACGAGAAGGCAGAGGAGUGGG | 36 | – | – | 31.5
28 | AUCAGCUCGUCAGGAUAUACGUCACUGCGUCAGCAGUGUGGUAAGAUCACAUGAGGAUCACCCAUGUAGAAGGGCCGAGCUGAU | – | 12.2 | 184 | –

Row | Sequence | apparent Kd [1] [nM] | apparent Kd [2] [nM] | apparent Kd [3] [nM] | apparent Kd [4] [nM]
29 | CAGCGCUGUCGAGAGGAUAUGCGGUGAUGGACAUGAGGAUCACCCAUGUUAGCGAUAGCAUUACGGUAGAAGGCUCUGCAGCUGC | 21 | – | – | 128
30 | CCUAUGUGAGGAUAUGGUGUUGGCCACAGGGAAAAGGUCCUCCAGAAGGCACAUGAGGAUCACCCAUGUCGUGG | – | 116 | 127 | –
31 | UUUUUGUUCAAGAAGGAUGUUUUAGUUUAGAUCAUAGGAUAUUGAUAUAUUGUAGACUCAUGUAACAUGAGGAUCACCCAUGUA | 65.4 | – | – | 101
32 | CCGGAAAUGCAGGAUAUCGUAUCGGAUACGAUACGAGAAGGGUAUACAUGAGGAUCACCCAUGUGUCCUACCGG | – | 18.4 | 22.1 | –
33 | CCAUGCGGAUGAGGAUAUUCAUUUAUGAGGAUAGAAGAAGGCAUACAUGAGGAUCACCCAUGUAUACGCAUGAGGAUCCCUUAC | – | 34.2 | 27.2 | –
34 | UGUCGGAGCAGAGGAUAUUACAUGAGGAUCACCCAUGUAUGAACCAAUAGCUGGAAACAGCAAUGUAAGAAGGCUGCUCCAACA | – | 12.3 | 149 | –
35 | AACUUCAGAGGAUAUACAUGAGUGAAAAAAGUCUGAUAACUACAUGAGGAUCACCCAUGUAGAAGGCUGUAGCA | – | 29.1 | 35.4 | –
36 | CUUAUGUGAGGAUAUCAGUAGUGAUACGAUAGUAUUACUGCUGAGAAGGUACAUGAGGAUCACCCAUGUUCCUC | – | 17.1 | 20.4 | –
37 | AAUAUUUAUUGAGGAUAUUCAUACACUGUAUACGGAGAAGGCAAACAAUCAUGAGGACAUGAGGAUCACCCAUGUUGUGACCAU | 14.3 | – | – | 19.8
38 | CUGAUGUGAGGAUAUCGGGCUACAGCCCUGCUGCUAGCAAACGAGAAGGCACAUGAGGAUCACCCAUGUGAUAG | – | 21.6 | 24.3 | –
39 | AAUUAAUUAAUACAUGAGGAUCACCCAUGUAAUUAUUAGAUCUAGGAUAUCAGCUCGAUUAGAGCUGAGAAGGAGAUCACAUGU | 14.8 | – | – | 18.5
40 | CGCACUGAUAGAGGAUAUGUUUAACAUGAGGAUCACCCAUGUGUACAAGUAUCAAUAUUUAUCAAACAGAAGGCUAUUAGUGCG | – | 4.84 | 3.88 | –
41 | UGUAUGGACAGAGGAUAUACAGAUAGGAUCUACUAUCAAACAGUCCUGACAUGAGGAUCACCCAUGUAGAAGGCUGUCCAUACU | – | 22.8 | 105 | –
42 | CCGAUAAUGUAGGAUAUCGUAUCGGAAACGAUACGAGAAGGACAAACAUGAGGAUCACCCAUGUUCCUUAACGG | – | 15.5 | 16.5 | –
43 | UCUUUGCUAUAUACAUGAGGAUCACCCAUGUCCACUGACAGACAGGAUAUCCUUAGAAACUAGCAGGAGAAGGGUCAGUCAUAC | 74.8 | – | – | 140
44 | GGAAAACAUGAGGAUCACCCAUGUGAGGAUAUCGAUGUCCACCCACCCGUGCGGGACUCGAGAAGGCACUUGGA | – | 44.4 | 148 | –
45 | GAUUUAGAGCAGGAUAUCAUAGAAUUGUAUGAAUGAGAAGGGCUCACAUGAGGAUCACCCAUGUGGUCCUAGAU | – | 21.7 | 132 | –
46 | GGAGGGACAGCAGGAUAUGAGUGGGACGCACUGUGUACGCGGGUGUGGAUGUCAGAAGGGCUGACAUGAGGAUCACCCAUGUAA | 55.4 | – | – | 114
47 | GGAGCACAUAUAAACAUGAGGAUCACCCAUGUCAAAAGACAUGAGGAUAUGGAUCGGAAAACGAUCUAGAAGGCAUGGUGCUCC | 29.6 | – | – | 644
48 | CGAUUGUAUAGAGGAUAUGUUAUACAUGAGGAUCACCCAUGUGAGGUGGAAAUAUUUAAUUACAUACAGAAGGCUAUACAAUCG | – | 231 | 237 | –
49 | UUUUUACAUGAGGAUCACCCAUGUCAGGAUAUCGUUAUAUUUUAUUAUUUUAUUUUUUCGAGAAGGGACUAUUA | – | 90.3 | 58.6 | –
50 | CUGAUGUGAGGAUAUCUACGCCAUGUCUUUGACAUGGCGCAAGAGAAGGCACAUGAGGAUCACCCAUGUUCUUC | – | 62.9 | 723 | –
51 | AUAGGCCUAGGAUAUACAUGAGGAUCACCCAUGUUAAUAUUUCAAUCAUGAUAAACGUGUAGAAGGAGGAAUAA | – | 25.9 | 28.6 | –
52 | UAUUUUAACUAAGGAUAUCUAUAAUAAUUUGAAACAUGAGGAUCACCCAUGUUCAUGGGUUUUUAAGAGAAGGUAGAUGAAUAA | 26.1 | – | – | 59.8
53 | AGCUAGGCAGGAUAUACGUAAAUGUCGAAAGACGUAUUGGGACAUGAGGAUCACCCAUGUAGAAGGGUCUAGCA | – | 37.6 | 123 | –
54 | UUACAUACAAAGGUACAUGAGGAUCACCCAUGUUUAUUGGGAAGAAGGGUAACAGUAUUACAUAUAUAGGAUAUUUCACAAAUG | 69.8 | – | – | 90.6
55 | GAAUAGGACAGAGGAUAUACGUGCUAGAGAUACUAGCAAAAUUUCCUCACAUGAGGAUCACCCAUGUAGAAGGCUGUCCUAUCG | – | 18.5 | 394 | –
